Experimental findings from ChEMBL document CHEMBL1671809, “Discovery of phosphoric acid mono-{2-[(E/Z)-4-(3,3-dimethyl-butyrylamino)-3,5-difluoro-benzoylimino]-thiazol-3-ylmethyl} ester (Lu AA47070): a phosphonooxymethylene prodrug of a potent and selective hA(2A) receptor antagonist” (J Med Chem, 2011) are described below.

Where only a bound is given, the exact number is not on record here.

Chain of Cytochrome P450 2C9 (P11712 whole entry): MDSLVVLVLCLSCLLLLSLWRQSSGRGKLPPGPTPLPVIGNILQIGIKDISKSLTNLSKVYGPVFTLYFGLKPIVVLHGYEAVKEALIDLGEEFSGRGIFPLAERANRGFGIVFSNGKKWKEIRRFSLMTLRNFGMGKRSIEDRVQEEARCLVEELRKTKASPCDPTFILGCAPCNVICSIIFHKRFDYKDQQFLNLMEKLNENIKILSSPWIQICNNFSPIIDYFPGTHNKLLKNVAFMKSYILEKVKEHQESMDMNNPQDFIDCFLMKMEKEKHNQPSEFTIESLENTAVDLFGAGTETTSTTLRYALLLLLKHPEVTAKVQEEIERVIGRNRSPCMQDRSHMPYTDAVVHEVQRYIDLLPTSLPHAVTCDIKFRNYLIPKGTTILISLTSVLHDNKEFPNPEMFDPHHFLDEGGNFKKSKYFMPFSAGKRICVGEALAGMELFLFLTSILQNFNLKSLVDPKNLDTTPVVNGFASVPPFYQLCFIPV
Chain of Cytochrome P450 2D6 (P10635 whole entry): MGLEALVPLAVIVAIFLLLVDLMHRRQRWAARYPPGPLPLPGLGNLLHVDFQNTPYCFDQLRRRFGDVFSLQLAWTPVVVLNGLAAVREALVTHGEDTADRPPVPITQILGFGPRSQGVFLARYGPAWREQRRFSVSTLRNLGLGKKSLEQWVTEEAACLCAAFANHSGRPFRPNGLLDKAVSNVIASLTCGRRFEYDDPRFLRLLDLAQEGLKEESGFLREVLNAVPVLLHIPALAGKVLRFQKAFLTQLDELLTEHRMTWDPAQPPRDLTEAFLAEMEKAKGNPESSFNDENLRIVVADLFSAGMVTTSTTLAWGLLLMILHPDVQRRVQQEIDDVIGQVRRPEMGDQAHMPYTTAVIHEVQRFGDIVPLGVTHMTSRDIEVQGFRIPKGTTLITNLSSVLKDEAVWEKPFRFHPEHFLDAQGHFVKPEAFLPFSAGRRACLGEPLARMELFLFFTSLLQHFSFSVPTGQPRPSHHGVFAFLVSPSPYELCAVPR

The test system of one data set is Liver microsomes. Put plainly: Intrinsic clearance in rat liver microsomes at 1 uM after 60 mins by LC-MS/MS analysis. The data set is classed as ADME, Microsome. The note with it: 1 h. The essentials: (§1)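 Compound at 1 μM with human or rat liver microsomes (0.5 mg protein/mL) plus NADPH at 37 C. Samples at 0, 5, 15, 30 and 60 min, quenched with acetonitrile, analysed by LC-MS/MS.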
A general note: Liver microsomes are vesicles of endoplasmic reticulum, rich in cytochrome P450 enzymes.
Consider `CCCC(=O)Nc1ccc(C(=O)Nc2nccs2)cc1`, for which the CL is 18 mL/min.

With `Cc1ccccc1C(=O)Nc1ccc(C(=O)Nc2nccs2)cc1`, the CL was found to be 5 mL/min.

On to `CC(C)(C)CC(=O)Nc1ccc(C(=O)Nc2nccs2)cc1`, for which the CL came to 11 mL/min.

`CC(C)CC(=O)Nc1ccc(C(=O)Nc2nccs2)cc1`: the CL came out at 12 mL/min.

The target in a further data set is Cytochrome P450 3A4 (Homo sapiens, UniProt P08684). Kind of data set: Inhibition of recombinant CYP3A4 after 30 mins.
Chain of Cytochrome P450 3A4 (P08684 whole entry): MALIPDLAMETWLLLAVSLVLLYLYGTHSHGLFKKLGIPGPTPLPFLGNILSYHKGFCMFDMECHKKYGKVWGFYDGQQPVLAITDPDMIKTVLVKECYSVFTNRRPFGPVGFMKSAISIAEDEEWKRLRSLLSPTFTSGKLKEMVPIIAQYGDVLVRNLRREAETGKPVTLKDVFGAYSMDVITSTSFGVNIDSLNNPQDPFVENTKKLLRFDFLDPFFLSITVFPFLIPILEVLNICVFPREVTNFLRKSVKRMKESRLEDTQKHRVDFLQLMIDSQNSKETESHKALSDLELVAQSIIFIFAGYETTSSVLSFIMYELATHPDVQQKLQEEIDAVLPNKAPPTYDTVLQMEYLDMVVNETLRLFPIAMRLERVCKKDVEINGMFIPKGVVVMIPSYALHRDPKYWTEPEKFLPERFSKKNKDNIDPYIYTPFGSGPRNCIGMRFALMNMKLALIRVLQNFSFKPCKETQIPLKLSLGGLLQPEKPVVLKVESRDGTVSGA
Conditions: not given
The data set is classed as ADME. The essentials: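 Recombinant CYP supersomes incubated in phosphate buffer with eight compound concentrations (40-0.02 μM) and fluorogenic substrates. CYP3A4: resorufin benzyl ether 100 μM, 30 min. Fluorescent metabolite read; IC50 relative to uninhibited controls.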
On to `CCCC(=O)Nc1ccc(C(=O)Nc2nccs2)cc1`, for which the IC50 (as a rule, the concentration that gives 50% inhibition) was > 40 µM.

For `Cc1ccccc1C(=O)Nc1ccc(C(=O)Nc2nccs2)cc1`, the IC50 was 1.4 µM.

On to `CC(C)(C)CC(=O)Nc1ccc(C(=O)Nc2nccs2)cc1`, for which the IC50 was > 40 µM.

Turning to `CC(C)CC(=O)Nc1ccc(C(=O)Nc2nccs2)cc1`, the IC50 is > 40 µM.

The target in the next data set is T1, Adenosine receptor A1 (Homo sapiens) (UniProt P30542).
T1 sequence (whole entry): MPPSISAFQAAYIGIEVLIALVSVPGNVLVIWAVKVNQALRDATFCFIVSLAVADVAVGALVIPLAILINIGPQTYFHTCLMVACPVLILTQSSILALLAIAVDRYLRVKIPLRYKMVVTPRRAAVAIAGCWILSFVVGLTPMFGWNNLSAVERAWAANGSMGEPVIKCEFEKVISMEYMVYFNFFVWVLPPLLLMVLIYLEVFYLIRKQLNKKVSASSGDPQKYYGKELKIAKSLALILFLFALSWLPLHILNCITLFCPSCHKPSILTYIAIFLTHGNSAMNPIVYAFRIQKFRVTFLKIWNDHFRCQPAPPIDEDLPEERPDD
Kind of data set: Displacement of [3H]-DPCPX from human adenosine A1 receptor expressed in CHO cells at 10 uM after 30 mins by scintillation counting. The data set is classed as cell-based.
Conditions: not given
On the technique in general: Loss of bound radioactivity is the signal in a displacement assay; it reports binding, not function.
In the case of `CCC(=O)Nc1ccc(C(=O)Nc2nccs2)cc1`, the inhibition (in general, the drop in the measured response relative to a control, in per cent) came out at 31%.

The compound `CCCC(=O)Nc1ccc(C(=O)Nc2nccs2)cc1` showed an inhibition of 54%.

In turn, `Cc1ccccc1C(=O)Nc1ccc(C(=O)Nc2nccs2)cc1` yielded an inhibition of 47%.

The compound `Cc1cc(NC(=O)CC(C)(C)C)ccc1C(=O)Nc1nccs1` gave an inhibition of 36%.

In turn, `CC(C)(C)CC(=O)Nc1ccc(C(=O)Nc2nccs2)cc1` had an inhibition of 39%.

Consider `CC(C)(C)CC(=O)Nc1ccc(C(=O)Nc2nccs2)c(Cl)c1`, for which the inhibition was 14%.

Compound `CC(C)CC(=O)Nc1ccc(C(=O)Nc2nccs2)cc1` gave an inhibition of 64%.

The target of another data set is T2, Adenosine receptor A2a (Homo sapiens, UniProt P29274). Kind of data set: Displacement of [3H]-ZM241385 from human adenosine A2A receptor expressed in high five cells after 30 mins by scintillation counting.
T2 sequence (P29274 whole entry): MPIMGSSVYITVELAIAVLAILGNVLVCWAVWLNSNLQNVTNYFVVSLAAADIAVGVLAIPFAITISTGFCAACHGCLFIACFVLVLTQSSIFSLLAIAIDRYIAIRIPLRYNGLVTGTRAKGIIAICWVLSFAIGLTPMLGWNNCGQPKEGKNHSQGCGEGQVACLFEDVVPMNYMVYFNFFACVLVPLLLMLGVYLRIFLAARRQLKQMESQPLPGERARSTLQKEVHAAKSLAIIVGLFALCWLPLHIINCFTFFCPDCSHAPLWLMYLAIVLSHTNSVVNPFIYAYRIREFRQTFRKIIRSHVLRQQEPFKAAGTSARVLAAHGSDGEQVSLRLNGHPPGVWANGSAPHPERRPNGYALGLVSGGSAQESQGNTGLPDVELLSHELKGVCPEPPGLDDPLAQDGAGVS
Conditions: not given
Turning to `CC(C)C(=O)Nc1ccc(C(=O)Nc2nccs2)cc1`, the affinity corresponds to a Ki of 0.3 µM.

As for `CCC(=O)Nc1ccc(C(=O)Nc2nccs2)cc1`, the Ki (commonly the dissociation constant of the complex between target and ligand, obtained from inhibition or displacement) was 0.89 µM.

`CCCC(=O)Nc1ccc(C(=O)Nc2nccs2)cc1` displayed a Ki of 0.35 µM.

Turning to `Cc1ccccc1C(=O)Nc1ccc(C(=O)Nc2nccs2)cc1`, affinity was put at a Ki of 0.22 µM.

With `Cc1cc(NC(=O)CC(C)(C)C)ccc1C(=O)Nc1nccs1`, the affinity corresponds to a Ki of 0.2 µM.

In turn, `CC(C)(C)CC(=O)Nc1ccc(C(=O)Nc2nccs2)cc1` came in with a Ki of 0.036 µM.

For the compound `CC(C)(C)CC(=O)Nc1ccc(C(=O)Nc2nccs2)c(Cl)c1`, the affinity, expressed as Ki, was 0.18 µM. This Ki is about 5-fold higher than that of the compound before.

In turn, `Cc1nc(NC(=O)c2ccc(NC(=O)CC(C)(C)C)cc2)sc1C` showed a Ki of 0.22 µM. The Ki values of the last two compounds are within 1.5-fold of each other.

In turn, `CC(C)(C)CNC(=O)c1ccc(C(=O)Nc2nccs2)cc1` yielded a Ki of 0.11 µM.

In turn, `CC(C)CC(=O)Nc1ccc(C(=O)Nc2nccs2)cc1` came in with a Ki of 0.09 µM.

A further data set has as its target Cytochrome P450 2D6 (Homo sapiens, UniProt P10635). Kind of data set: Inhibition of recombinant CYP2D6 after 45 mins.
Conditions: not given
The data set is classed as ADME. In short, it runs like this: (§2)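 Recombinant CYP supersomes incubated in phosphate buffer with eight compound concentrations (40-0.02 μM) and fluorogenic substrates. CYP1A2: 7-ethoxy-3-cyanocoumarin 10 μM, 28 min. CYP2C19: same substrate 50 μM, 45 min. CYP2D6: AMMC 3 μM, 45 min. CYP3A4: resorufin benzyl ether 100 μM, 30 min. Fluorescent metabolite read; IC50 relative to uninhibited controls.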
In the case of `CCCC(=O)Nc1ccc(C(=O)Nc2nccs2)cc1`, the IC50 was > 40 µM.

Consider `Cc1ccccc1C(=O)Nc1ccc(C(=O)Nc2nccs2)cc1`, for which the IC50 is > 40 µM.

As to `CC(C)(C)CC(=O)Nc1ccc(C(=O)Nc2nccs2)cc1`, the IC50 was > 40 µM.

In the case of `CC(C)CC(=O)Nc1ccc(C(=O)Nc2nccs2)cc1`, the IC50 was > 40 µM.

The next data set has as its target Cytochrome P450 2C9 (Homo sapiens, UniProt P11712). Put plainly: Inhibition of recombinant CYP2C9 after 45 mins. The data set is classed as ADME.
Conditions: not given
Regarding `CCCC(=O)Nc1ccc(C(=O)Nc2nccs2)cc1`, the IC50 is > 40 µM.

Turning to `Cc1ccccc1C(=O)Nc1ccc(C(=O)Nc2nccs2)cc1`, the IC50 is > 40 µM.

`CC(C)(C)CC(=O)Nc1ccc(C(=O)Nc2nccs2)cc1`: the IC50 is > 40 µM.

For `CC(C)CC(=O)Nc1ccc(C(=O)Nc2nccs2)cc1`, the IC50 was > 40 µM.

The next data set deals with Cytochrome P450 2C19 (Homo sapiens, UniProt P33261). Put plainly: Inhibition of recombinant CYP2C19 after 45 mins. The data set is classed as ADME.
Chain of Cytochrome P450 2C19 (P33261 whole entry): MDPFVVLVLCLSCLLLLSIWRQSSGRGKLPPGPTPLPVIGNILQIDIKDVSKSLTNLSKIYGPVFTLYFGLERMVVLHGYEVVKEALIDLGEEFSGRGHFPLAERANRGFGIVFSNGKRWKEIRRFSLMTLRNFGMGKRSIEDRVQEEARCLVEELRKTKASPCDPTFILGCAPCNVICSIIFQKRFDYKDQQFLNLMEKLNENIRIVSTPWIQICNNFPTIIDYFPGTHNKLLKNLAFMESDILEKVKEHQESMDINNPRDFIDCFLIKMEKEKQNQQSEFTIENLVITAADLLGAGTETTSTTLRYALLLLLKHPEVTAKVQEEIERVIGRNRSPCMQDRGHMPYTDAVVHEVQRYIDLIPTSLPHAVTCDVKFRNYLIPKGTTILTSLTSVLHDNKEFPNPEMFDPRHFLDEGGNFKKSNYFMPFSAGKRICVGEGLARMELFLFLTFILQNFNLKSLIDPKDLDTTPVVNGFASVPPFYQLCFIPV
Conditions: not given
In short, it runs like this:
as §2
On to `CCCC(=O)Nc1ccc(C(=O)Nc2nccs2)cc1`, for which the IC50 turned out to be 36 µM.

On to `Cc1ccccc1C(=O)Nc1ccc(C(=O)Nc2nccs2)cc1`, for which the IC50 was 23 µM.

`CC(C)(C)CC(=O)Nc1ccc(C(=O)Nc2nccs2)cc1`: the IC50 is > 40 µM.

On to `CC(C)CC(=O)Nc1ccc(C(=O)Nc2nccs2)cc1`, for which the IC50 was > 40 µM.

Another data set concerns Liver microsomes. Kind of data set: Intrinsic clearance in human liver microsomes at 1 uM after 60 mins by LC-MS/MS analysis. The data set is classed as ADME, Microsome. The note with it: 1 h. In short, it runs like this:
as §1
The compound `CCCC(=O)Nc1ccc(C(=O)Nc2nccs2)cc1` gave a CL of 0.8 L/min.

For `Cc1ccccc1C(=O)Nc1ccc(C(=O)Nc2nccs2)cc1`, the CL is 0.5 L/min.

`CC(C)(C)CC(=O)Nc1ccc(C(=O)Nc2nccs2)cc1` yielded a CL of 0.7 L/min.

For the compound `CC(C)CC(=O)Nc1ccc(C(=O)Nc2nccs2)cc1`, the CL is 1.6 L/min.

The next data set has as its target T3, Cytochrome P450 1A2 (Homo sapiens, UniProt P05177).
T3 sequence (P05177 whole entry): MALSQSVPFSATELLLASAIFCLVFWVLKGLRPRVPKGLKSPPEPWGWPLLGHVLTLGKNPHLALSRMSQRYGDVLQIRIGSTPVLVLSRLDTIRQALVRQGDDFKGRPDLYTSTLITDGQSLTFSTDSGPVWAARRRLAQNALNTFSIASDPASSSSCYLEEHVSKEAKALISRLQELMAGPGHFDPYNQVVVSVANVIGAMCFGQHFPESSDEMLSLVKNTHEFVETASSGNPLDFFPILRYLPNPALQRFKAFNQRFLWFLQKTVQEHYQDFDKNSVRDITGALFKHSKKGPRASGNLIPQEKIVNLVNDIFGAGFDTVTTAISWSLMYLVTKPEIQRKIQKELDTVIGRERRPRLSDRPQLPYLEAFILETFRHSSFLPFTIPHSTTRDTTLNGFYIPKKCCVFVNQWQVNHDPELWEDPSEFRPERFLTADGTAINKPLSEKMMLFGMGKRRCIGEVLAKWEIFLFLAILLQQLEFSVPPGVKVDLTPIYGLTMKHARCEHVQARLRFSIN
Kind of data set: Inhibition of recombinant CYP1A2 after 28 mins. The data set is classed as ADME.
Conditions: not given
In short, it runs like this:
as §2
As for `CCCC(=O)Nc1ccc(C(=O)Nc2nccs2)cc1`, the IC50 is > 40 µM.

Turning to `Cc1ccccc1C(=O)Nc1ccc(C(=O)Nc2nccs2)cc1`, the IC50 was > 40 µM.

For `CC(C)(C)CC(=O)Nc1ccc(C(=O)Nc2nccs2)cc1`, the IC50 was > 40 µM.

Consider `CC(C)CC(=O)Nc1ccc(C(=O)Nc2nccs2)cc1`, for which the IC50 was > 40 µM.

The test system of another data set is Caco-2. Kind of data set: Efflux ratio of permeability from basolateral to apical over apical to basolateral side in human Caco2 cells after 21 to 28 days by LC-MS/MS analysis.
Conditions: not given
`CCCC(=O)Nc1ccc(C(=O)Nc2nccs2)cc1`: the Ratio amounted to 0.7.

As to `Cc1ccccc1C(=O)Nc1ccc(C(=O)Nc2nccs2)cc1`, the Ratio is on record as 0.8.

Consider `CC(C)(C)CC(=O)Nc1ccc(C(=O)Nc2nccs2)cc1`, for which the Ratio came out at 0.7.

As for `CC(C)CC(=O)Nc1ccc(C(=O)Nc2nccs2)cc1`, the Ratio was 0.7.

A further data set has as its target T2, Adenosine receptor A2a. Put plainly: Displacement of [3H]-ZM241385 from human adenosine A2A receptor expressed in high five cells at 10 uM after 30 mins by scintillation counting.
Conditions: not given
The essentials: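 hA2A membranes from baculovirus-infected High Five cells (harvested 72 h), pretreated with adenosine deaminase 2 U/mL for 30 min at 37 C. Membranes at 10.6 μg protein/well were incubated with 1 nM [3H]-ZM241385 in 50 mM Tris/HCl pH 7.4 for 30 min at 25 C. GF/B filtration, scintillation counting. Nonspecific binding by CGS15943. Percent displacement at 10 μM.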
In turn, `CC(C)(C)CC(=O)Nc1ccc(NC(=O)c2nccs2)cc1` came in with an inhibition of 18%.

`CC(C)(C)CNC(=O)c1ccc(NC(=O)c2nccs2)cc1` had an inhibition of 0%.
